APJ ag: APJ receptor agonism. P35414. CHO-K1 APJ PathHunter beta-arrestin, luminescence; 0% DMSO wells, 100% apelin. activation, % at 20 µM. actives 0.11% (n = 330,000). AID 2520;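 active = activation more than six SD over the plate average, tested at 20 µM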;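 note: 0% = DMSO alone and 100% = apelin-13 at 10 nM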
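Material: engineered CHO-K1 APJ arrestin reporter cells; amount: 1000 CHO-K1 reporter cells seeded per well; incubation: compound stimulation 90 min at 25 °C, detection 60 min; signal: luminescent beta-gal fragment complementation, chemiluminescent substrate; read-out basis: APJ agonist activity; controls: DMSO-only wells as negative, 10 nM Apelin-13 as positive control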
CCR6 antagonist: CCR6 (human) receptor antagonism. P51684. CHO-K1 CCR6 PathHunter beta-arrestin, luminescence, CCL20-stimulated. inhibition, % at 20 µM. actives 0.49% (n = 340,000). AID 493098;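 active = compounds whose inhibition of the agonist-driven luminescence signal at 20 µM reaches about 50%, limit read from the data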;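 note: cells stimulated with CCL20 at 14 nM final; plate controls were DMSO with CCL20 for no effect and DMSO without agonist for full effect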
PKA-R1A activ: activates the PKA-R1A holoenzyme complex; PKA-R1A dissociation, Cy5-IP20 fluorescence polarization; scaled: DMSO 0%, 113 µM cGMP 100%; activation, % at 11.4 µM; actives 0.083% (n = 340,000); AID 504707;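 active = percent activation above the mean of all tested compounds plus 3 SD, cut at about 19% in these data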;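 note: higher means more PKAc released from R1A so a rise in polarization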
PKA-R2B act: activates the human PKA-R2B holoenzyme complex | P22694+P31323 | PKA-R2B holoenzyme dissociation, Cy5-IP20 fluorescence polarization; R2B truncated from residue 108, S112A mutant; 0% DMSO only, 100% 113 µM cGMP | activation, % at 11.4 µM | actives 0.079% (n = 340,000) | AID 504700;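 active = activation above a cutoff set at the mean over all compounds plus 3 SD, cut at about 18% in these data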;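 note: higher means more holoenzyme dissociation and a rise in polarization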
Target sequence (P31323 whole entry, looked up, other chains not shown, the tested form may be a part): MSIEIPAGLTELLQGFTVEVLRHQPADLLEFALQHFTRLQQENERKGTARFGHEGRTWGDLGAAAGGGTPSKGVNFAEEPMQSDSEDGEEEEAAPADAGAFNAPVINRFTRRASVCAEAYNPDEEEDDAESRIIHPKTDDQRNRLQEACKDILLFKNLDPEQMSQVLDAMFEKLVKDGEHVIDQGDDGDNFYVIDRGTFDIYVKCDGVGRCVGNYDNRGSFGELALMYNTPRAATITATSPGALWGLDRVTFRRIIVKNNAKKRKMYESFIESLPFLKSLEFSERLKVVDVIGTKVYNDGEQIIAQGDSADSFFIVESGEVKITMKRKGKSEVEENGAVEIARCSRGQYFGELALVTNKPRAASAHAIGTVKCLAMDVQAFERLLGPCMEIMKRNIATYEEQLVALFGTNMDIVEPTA
APJ antagonist: antagonists of human APJ apelin receptor; actives 0.32% (n = 330,000); inhibition, % at 20 µM; CHO-K1 APJ beta-arrestin complementation, luminescence;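 active = inhibition above about 40% at 20 µM, limit read from the data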;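 note: cells challenged with 10 nM apelin-13 agonist together with compound; plate controls were apelin-13 plus DMSO wells for no effect and DMSO wells lacking apelin-13 for full effect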
CXCR6 inh: blocks human CXCR6 beta-arrestin recruitment | O00574 | CHO-K1 PathHunter CXCR6 beta-arrestin, luminescence | inhibition, % at 20 µM | actives 0.36% (n = 360,000) | AID 602244; in the data active = inhibition above about 34%, passing the limit was not always enough;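 note: antagonist mode with CXCL16 agonist at 10 nM final; 0% = 10 nM CXCL16 with DMSO and 100% = unstimulated wells without agonist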
R1A FP artifact: counter-screen for PKA-R1A activators: fluorescence polarization artifacts. Cy5-IP20 peptide alone, fluorescence polarization artifact counterscreen. AID 504799. actives 7% (n = 280). activation, % at 11.4 µM. shares compounds with PKA-R1A activ;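 active = mean activation over triplicate runs exceeds the adjusted cutoff derived for the parent primary screen, cut at about 19% in these data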;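 note: no PKA protein present so any polarization rise reflects compound interference; 0% = tracer peptide mix alone and 100% = mix with added PKA catalytic subunit; higher means stronger polarization artifact and likely false positive in parent screen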
PKA-R1A act conf: confirmation of PKA-R1A complex activators | actives 9% (n = 280) | Cy5-IP20 fluorescence polarization, PKA-R1A holoenzyme dissociation | activation, % at 11.4 µM | shares compounds with PKA-R1A activ;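 active = mean activation over replicate wells exceeds the adjusted hit threshold taken from the earlier primary screen, cut at about 20% in these data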;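 note: 0% = holoenzyme mix with DMSO only and 100% = cGMP-activated control wells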
Target sequence (P00514 whole entry, looked up): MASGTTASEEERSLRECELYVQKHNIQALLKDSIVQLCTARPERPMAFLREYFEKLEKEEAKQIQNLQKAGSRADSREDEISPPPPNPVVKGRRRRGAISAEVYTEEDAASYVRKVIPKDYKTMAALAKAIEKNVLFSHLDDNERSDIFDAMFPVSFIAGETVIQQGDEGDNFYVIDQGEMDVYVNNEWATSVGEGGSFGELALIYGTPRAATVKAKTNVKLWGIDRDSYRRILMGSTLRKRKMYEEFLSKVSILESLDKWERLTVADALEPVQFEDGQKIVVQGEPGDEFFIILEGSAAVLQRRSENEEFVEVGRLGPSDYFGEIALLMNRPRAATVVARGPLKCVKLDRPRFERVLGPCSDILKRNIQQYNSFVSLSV
An asterisk follows results filed as active; / = not tested or not shown. Shown are actives, neighbours in structure and some others; about 0.88% of the full set was active somewhere.

SMILES | APJ ag | CCR6 antagonist | PKA-R1A activ | PKA-R2B act | APJ antagonist | CXCR6 inh | R1A FP artifact | PKA-R1A act conf
COC(=O)c1ccccc1NC(=O)C(=O)NCc1ccncc1 | -0.5 | -4.1 | 21.5* | -1.3 | 14.2 | -1.5 | 1.2 | 3.5
Cc1cc2ccccn2c1C(=O)c1ccc(N/N=C/c2ccc(C(=O)O)cc2)c([N+](=O)[O-])c1 | / | 42.2 | -11.0 | -13.4 | / | 32.7 | / | /
CCCCC(=O)Nc1ccc(NC(=O)C2CC2)cn1 | 0.4 | -2.7 | 19.6* | -0.8 | 18.5 | 1.6 | 5.5 | 5.1
O=C1C2C3C=CC(C3)C2C(=O)N1CCC(=O)N1CCc2ccccc21 (stereo not given) | -2.8 | 7.6 | 23.4* | -6.5 | 10.0 | 1.4 | 2.2 | 4.2
CCN(CC)CCOC(=O)C(Cc1ccco1)Cc1cccc2ccccc12 (stereo not given) | -4.6 | 13.4 | 23.8* | -2.8 | -30.1 | 0.4 | 1.1 | 0.3
CCOC(=O)c1c(NC(=O)c2c(C(=O)O)cccc2[N+](=O)[O-])sc2c1CCCC2 | -4.3 | 7.2 | 18.8* | -8.2 | 11.1 | 10.2 | 3.6 | 1.4
O=C(CCC(=O)c1ccccc1)Nc1ccc(C(=O)O)cc1 | -2.3 | -1.9 | 19.1* | -1.0 | -3.3 | 26.4 | 1.2 | -0.6
COC(=O)c1ccc(N2C(c3ccsc3)=Cc3cc4c(cc3C2CC(=O)c2ccco2)OCO4)cc1 (stereo not given) | / | / | / | / | / | 2.5 | / | /
COc1cc2c(cc1OC)CN(C(=O)C(CCSC)NS(=O)(=O)c1ccc(C)cc1)CC2 (stereo not given) | -1.2 | 4.3 | 19.6* | -9.9 | 2.5 | -2.4 | -0.9 | -2.1
Cc1ccc(NC(=O)C2CC(=O)n3c(nc4ccccc43)N2)cc1C (stereo not given) | -0.5 | 12.8 | 18.9* | -6.3 | -4.0 | -0.9 | 2.2 | 4.9
Brc1ccccc1CN1CCC(N2CCCCC2)CC1 | -0.9 | 2.6 | 20.6* | 9.5 | 22.1 | 1.3 | 4.6 | 5.9
Cc1coc2cc3oc(=O)c(CCC(=O)NCc4ccccn4)c(C)c3cc12 | -2.1 | -3.2 | 6.6 | 7.7 | 6.4 | 0.1 | / | /
c1cncc(CNc2ncnc3ccc(-c4ccc5c(c4)OCCO5)cc23)c1 | -2.8 | -3.3 | -9.4 | -1.4 | 3.9 | -13.5 | / | /
Cc1c(C(=O)N2CCCCCC2)c(S(=O)(=O)Nc2cccc(F)c2)c(C)n1C | 2.4 | 3.4 | -4.2 | -1.6 | 12.1 | 0.7 | / | /
COc1ccc(C(=O)N2CCCC(Nc3ccc(C)c(C)c3)C2)c(OC)n1 (stereo not given) | -5.2 | 3.0 | 23.2* | 12.2 | 9.4 | 4.4 | 2.4 | -3.5
O=C(CSCc1ccccc1)N1CCN(c2ccccc2)CC1 | 0.0 | -1.8 | 19.2* | -0.2 | -12.4 | -4.6 | 0.8 | 2.2
COc1ccc(-c2noc(CCC(=O)NCCc3ccccc3)n2)cc1OC | 1.3 | -0.8 | 19.2* | 1.6 | 6.1 | -16.1 | -1.1 | 2.2
CC(C)NC(=O)Nc1ccc2c(c1)C(=O)N([C@@H](C)CO)C[C@@H](C)[C@H](CN(C)Cc1ccccc1)OCCCC[C@H](C)O2 | / | / | -5.2 | 1.6 | / | 1.1 | / | /
CC(NC(=O)CSc1nc2c(c(C(F)(F)F)n1)CCc1ccccc1-2)c1ccccc1 (stereo not given) | 1.4 | 19.3 | 18.8* | -4.6 | 17.6 | 1.4 | 5.8 | 3.3
O=C(Nc1ccccc1[N+](=O)[O-])OCC=Cc1ccccc1 | / | / | 8.7 | 9.2 | / | -7.0 | / | /
Cn1c(SCC(=O)Nc2nnc(-c3ccccc3)o2)nnc1C1CC1 | -5.4 | 18.8 | 19.1* | 2.1 | 13.8 | 1.3 | 1.8 | 0.8
COC(=O)Cc1c(C)c2ccc(OCC(=O)N3CCC(C)CC3)c(C)c2oc1=O | 2.4 | 6.4 | -6.2 | -0.2 | -11.2 | 10.5 | / | /
C/C=C(/C)C(=O)OC1CC(C)(C)C[C@H]2C3=CC[C@@H]4[C@@]5(C)CCC(O[C@@H]6O[C@@H](C(=O)O)[C@@H](O)C(O[C@@H]7OC[C@H](O)[C@@H](O)[C@@H]7O[C@@H]7OC(CO)C(O)[C@@H](O)[C@@H]7O)C6O[C@@H]6OC(CO)C(O)C(O)C6O)[C@@](C)(CO)[C@@H]5CC[C@]4(C)[C@]3(C)CC(O)[C@@]12CO (stereo not given in full) | 11.6 | 26.6 | 0.9 | -1.9 | 22.5 | 15.3 | / | /
C/C(CC(=O)Nc1ccccn1)=N\NC(=O)c1cnccn1 | 0.9 | 5.1 | 18.7* | 7.2 | -7.9 | 7.5 | 2.8 | -0.3
O=C(Cn1cnc2c(cnn2-c2ccc(F)cc2)c1=O)N1CCN(c2ccccc2F)CC1 | -2.4 | 12.9 | -2.5 | -1.6 | -9.1 | -0.6 | / | /
SMILES | APJ ag | CCR6 antagonist | PKA-R1A activ | PKA-R2B act | APJ antagonist | CXCR6 inh | R1A FP artifact | PKA-R1A act conf
CN(CCc1ccccc1)c1cc2c(c3c1ccn3C)C1CCC2C1 (stereo not given) | / | / | / | / | / | -8.7 | / | /
COc1cc(C2C(C#N)=C(N)Oc3n[nH]c(-c4cccnc4)c32)ccc1OCC(N)=O (stereo not given) | -0.1 | 3.4 | -5.0 | -3.9 | -5.0 | -4.5 | / | /
CCN1CCC(O)(/C=C/c2ccc(C(C)C)cc2)C(C(=O)/C=C/c2ccc(C(C)C)cc2)C1 (stereo not given) | / | 26.9 | -5.0 | -8.1 | / | -12.0 | / | /
CCOC(=O)CN1C(=O)S/C(=C/c2ccc(OC)c([N+](=O)[O-])c2)C1=O | 1.0 | 15.0 | -5.1 | 0.8 | 9.5 | 8.7 | / | /
O=C(N/N=C/c1ccncc1)c1cccs1 | -3.7 | -3.3 | 5.7 | 0.0 | 1.7 | -5.9 | / | /
C=CCSc1nnc(-c2sc(-c3ccccc3)nc2C)n1C | -2.4 | 3.4 | -0.4 | -2.2 | -22.7 | 0.5 | / | /
COc1cc2[nH]c(C(=O)N3CCN(c4ccccc4F)CC3)cc2c(OC)c1OC | -6.1 | -4.4 | -5.4 | -1.8 | 8.3 | -3.1 | / | /
COc1ccc(/C=C2\SC(=S)N(NC(=O)c3ccncc3)C2=O)cc1OC | -0.5 | / | / | / | 1.3 | / | / | /
CN(C)c1ccc(Cc2ccc(N(C)C)cc2)cc1 | / | 18.4 | 20.6* | -3.2 | / | -5.1 | -2.4 | -0.1
CC(C)(C)C(=O)NCc1ccc(C(=O)CSc2nnc(C3CC3)n2C2CC2)s1 | -2.9 | 1.1 | 19.7* | 0.4 | 12.7 | -1.8 | -2.2 | 0.5
COc1ccc(N2CCN(S(=O)(=O)CCNC(=O)c3ccc(Br)o3)CC2)cc1 | -2.6 | 3.0 | 5.8 | 4.4 | 11.0 | -7.8 | / | /
O=C1CSC(=Nc2cccc([N+](=O)[O-])c2)N1 | -5.0 | 3.4 | -9.1 | 3.9 | -2.5 | 2.7 | / | /
COc1ccccc1C1C(C(N)=O)=C(C)Nc2nc(-c3ccccc3Cl)nn21 (stereo not given) | -2.2 | -11.4 | -13.1 | -4.3 | -59.7 | 0.3 | / | /
COc1ccc(S(=O)(=O)N2CCC(Nc3ccccc3Cl)CC2)cc1 | -0.1 | 28.7 | -13.5 | 6.1 | 5.2 | -3.1 | / | /
COc1ccc([C@@H]2[C@@H]3C(=O)N(C(C)(C)C)C(=O)[C@@H]3[C@]3(CC(C)C)C(=O)N(c4cccc(F)c4)C(=O)N23)cc1 | -3.2 | 11.0 | 19.4* | -1.9 | 1.5 | 5.6 | -3.1 | -4.6
CCOC(=O)[C@H]1[C@H]2COc3ccc(C)cc3[C@@H]2N2C(=O)[C@@H](CO)NC(=O)[C@@]12C | -2.9 | 8.0 | -4.8 | -9.7 | -7.9 | -2.0 | / | /

Source: PubChem BioAssay
